HTRA1 inh – inhibitors of human serine peptidase HTRA1; Q92743; recombinant HTRA1, FP-rhodamine activity-based probe, fluorescence polarization; inhibition, % at 5.96 µM; actives 0.5% (n = 340,000); AID 504803; in the data active = inhibition above about 36%;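 note: 0% = enzyme with DMSO and 100% = wells lacking enzyme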
Target sequence (Q92743 whole entry, looked up): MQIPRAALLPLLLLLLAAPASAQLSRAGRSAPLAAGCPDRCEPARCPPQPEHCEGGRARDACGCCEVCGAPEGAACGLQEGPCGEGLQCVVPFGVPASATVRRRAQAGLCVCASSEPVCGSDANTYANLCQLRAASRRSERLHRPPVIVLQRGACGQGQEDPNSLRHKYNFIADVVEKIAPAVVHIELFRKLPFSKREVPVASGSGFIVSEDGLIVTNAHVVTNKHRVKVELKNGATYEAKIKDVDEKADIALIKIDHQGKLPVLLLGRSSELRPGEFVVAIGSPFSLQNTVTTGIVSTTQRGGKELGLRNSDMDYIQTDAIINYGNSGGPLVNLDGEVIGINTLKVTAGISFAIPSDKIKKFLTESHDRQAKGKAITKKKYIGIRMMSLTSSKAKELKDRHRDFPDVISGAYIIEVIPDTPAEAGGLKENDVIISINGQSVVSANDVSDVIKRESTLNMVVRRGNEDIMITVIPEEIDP
ABHD4 inh – inhibitors of mouse ABHD4 | Q8VD66 | purified mABHD4, FP-Rh probe fluorescence polarization | inhibition, % at 8.92 µM | actives 0.54% (n = 370,000) | AID 720543;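 active = inhibition exceeding the mean over every tested compound plus 3 SD, cut at about 30% in these data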;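 note: 0% = plate median of compound wells and 100% = S159A mutant with DMSO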
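Test system: mABHD4 protein; Read-out basis: % inhibition; Incubation: 45 min + 60 min at 25 °C; Repeats: single replicate; Technique: fluorescence polarization with parallel and perpendicular emission, 525/598 nm; Compound: 8.92 µM, single dose; Benchmarks: full inhibition S159A mutant plus DMSO, zero as sample-well median.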
PRMT1 FP inh – PRMT1 (human) inhibition, primary screen; Q99873; recombinant PRMT1, activity-based probe fluorescence polarization; inhibition, % at 2.79 µM; actives 1.3% (n = 370,000); AID 652257;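 active = inhibition above about 21% made by adding two undisclosed values, limit read from the data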
SIAE primary – blocks human sialic acid acetylesterase. inhibition, % at 9.66 µM. SIAE FP-Rh probe binding, fluorescence polarization. actives 0.69% (n = 370,000). Q9HAT2;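 active = inhibition above a cutoff: mean of compounds within the control limits plus 3 SD of those, cut at about 17% in these data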;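 note: 0% = plate median of compound wells and 100% = probe without SIAE protein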
TCR-CD3 inh – inhibitors of human TCR-CD3 interaction | TAMRA-labeled TCR probe fluorescence, biochemical | inhibition, % at 9.4 µM | actives 0.37% (n = 360,000); in the data active = inhibition above about 19%;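 note: recombinant mutant TCR 2C K166C tagged with TAMRA read by polarization; 0% = receptor in buffer alone and 100% = receptor with positive control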
mABHD4 conf – ABHD4 (mouse) inhibition, FP confirmation | shares compounds with ABHD4 inh | purified mABHD4, FP-Rh probe fluorescence polarization | inhibition, % at 8.92 µM | actives 55% (n = 1,800) | AID 720658;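 active = mean inhibition across replicates above the hit cutoff set in the primary screen, cut at about 30% in these data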;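 note: 0% = wild-type ABHD4 with DMSO and 100% = catalytically dead S159A mutant with DMSO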
Numbers without * were called inactive; nt = no result shown; + = active, no number. Rows were chosen to be rich in hits. Some 2.6% of all compounds tested hit in one or more screens of this group.

SMILES	HTRA1 inh	ABHD4 inh	PRMT1 FP inh	SIAE primary	TCR-CD3 inh	mABHD4 conf
COc1cc(NS(=O)(=O)c2ccc(Nc3nc(-c4ccccn4)cs3)cc2)nc(OC)n1	12	35*	2	-1	-12	31*
CCCCOc1ccc(C(=O)NC2CCCCN(Cc3cccc(Cl)c3)C2=O)cc1 (stereo not given)	nt	-7	1	-2	nt	nt
CN(C)c1ccc(O)c2c1CC1CC3[C@@H](N(C)C)C(=O)C(C(N)=O)C(=O)[C@]3(O)C(=O)C1C2=O (stereo not given in full)	28	61*	11	10	5	-4
C#CCNC(=O)C[C@H]1C[C@@]2(C(=O)OC)C(=C[C@H](C(C)C)O[C@@H]2C2CC2)N(Cc2ccc3c(c2)OCO3)C1=O	nt	1	-2	3	nt	nt
COC(=O)[C@@H]1C[C@@]2(c3ccccc3)c3ccccc3N(S(=O)(=O)c3ccccc3)[C@H]2N1C(=O)CNC/C=C(\C)CCC=C(C)C	nt	17	0	4	nt	nt
O=C(C1CC1)C1(C(=O)N2CCOCC2)CC(c2ccccn2)=NO1 (stereo not given)	nt	-5	-2	3	nt	nt
COc1ccc(/C=N/Nc2snc(SC)c2C#N)cc1OC	2	35*	7	-4	1	34*
CC(C)CCN1C(=O)c2cccc3c(N)ccc(c23)C1=O	14	50*	158*	14	-2	62*
N#Cc1cccc(C(=O)N2CCC(Oc3cccnc3)CC2)c1	nt	5	-6	-2	nt	nt
CC1=C(C#N)C(=O)OC(C)(C)C1	13	30*	20	4	8	10
CC(=NNC(=S)SCc1ccccc1)c1ccccn1	12	56*	-4	2	-10	-10
O=C(O)c1ccc(S(=O)(=O)c2ccc3c(c2)C(=O)N(c2ccc(O)cc2)C3=O)cc1	14	92*	19	8	11	-18
COC(=O)[C@]12C[C@H](CC(=O)NCc3cccc(C(F)(F)F)c3)C(=O)N(Cc3ccc(Cl)cc3Cl)C1=C[C@H](C1CCCC1)O[C@@H]2C	nt	-8	2	1	nt	nt
CCn1cnc2cc(NCc3cccc(OC)c3O)ccc21	13	+	3	0	5	6
Cc1cc(/C=C2\SC(=S)NC2=O)c(C)n1-c1ccc(O)cc1	-18	35*	-5	-9	4	44*
O=C(/C=C/c1ccc(Br)cc1)c1ccco1	-10	-5	5	3	3	nt
CCOC(=O)CCCNC(=O)OCCCN1CCC2(CCC(c3ccccc3)CC2)C1=O (stereo not given)	nt	-2	-2	-1	nt	nt
Nc1ccc2nc(-c3cccs3)[nH]c2c1	7	31*	0	11	-11	30*
CCOC(=O)[C@@]12CCCC3=C1N(CCC3)C(=O)[C@H]2CC(=O)NCc1ccc(C)o1	nt	2	2	5	nt	nt
Cc1cc(/C=C2/C(=O)NN(c3ccccc3)C2=O)c(C)n1-c1ccc(O)cc1	3	34*	0	1	8	27
CCCCn1c(N)c(N(CCOC)C(=O)C2CCN(C(=O)c3ccc(F)cc3)CC2)c(=O)[nH]c1=O	-2	31*	3	9	1	4
COc1ccc(C2NCCc3c2[nH]c2ccccc32)cc1CSc1nc2ccccc2s1 (stereo not given)	-25	30*	4	17	-5	34*
Cc1ccc(-n2c(SCC(=O)c3ccc(O)c(O)c3)nnc2-c2ccccc2)cc1	nt	3	19	-22	nt	nt
C[C@H]1[C@H](NCc2cccnc2)CC[C@@]23CCCN2C(=O)CCC[C@@H]13	nt	1	1	-5	nt	nt
O=S(=O)(Nc1ccccc1)c1ccc(F)cc1	-7	0	0	-6	2	nt
SMILES	HTRA1 inh	ABHD4 inh	PRMT1 FP inh	SIAE primary	TCR-CD3 inh	mABHD4 conf
O=c1c2cc3cc(Cl)ccc3nc2ncn1N1CCCCC1	nt	-4	-6	-6	nt	nt
COC(=O)C1=C(C)N(Cc2ccc(C(F)(F)F)cc2)C(=NCC2CC2)NC1c1cccc(Cl)c1 (stereo not given)	nt	29	-3	4	-5	nt
CC(NCC(O)COCCC12CC3CC(CC(C3)C1)C2)c1ccccc1 (stereo not given)	-6	31*	-1	-3	3	28
CC1(C)CC(=O)C2=C(C1)NC1=C(C(=O)c3ccccc31)C2c1cc([N+](=O)[O-])ccc1O (stereo not given)	32	49*	6	15	5	66*
CCOc1ccc(OCCC(=O)OC(C)C(=O)Nc2ccc(C(C)=O)cc2)cc1 (stereo not given)	-1	-4	0	-1	3	nt
O=C1CC(Nc2ccc(N3CCOCC3)cc2)C(=O)N1c1ccccc1F (stereo not given)	16	50*	17	14	4	2
COC(=O)[C@]12C[C@H](CC(=O)NCc3ccccc3)C(=O)N(Cc3ccc(Cl)cc3Cl)C1=C[C@H](C(C)(C)C)O[C@@H]2C	nt	-12	4	-1	nt	nt
CCOc1cccc(=O)c2c(C)n(Cc3ccccc3)c(C)c12	-4	5	0	6	-8	nt
O=S(=O)(c1ccccc1)n1c(CN2CCOCC2)nc2ccccc21	nt	-3	-7	10	nt	nt
NC(=O)C1CCN(c2ncc(Br)cn2)CC1	nt	7	3	1	nt	nt
O=C1N=c2ccccc2=C1c1sc(=O)[nH]c1O	nt	9	4	0	-3	nt
CC1Oc2ccccc2C=C1/C=N/Nc1ccc(C(=O)O)cc1 (stereo not given)	-2	32*	10	2	-6	31*
Cc1ccccc1CN[C@@H]1CC[C@@]23CCCN2C(=O)CCC[C@H]3C1	nt	2	1	3	nt	nt
CC(C)n1nnnc1C1(C)CCSCC(=O)N1Cc1cccc(C(F)(F)F)c1 (stereo not given)	nt	-3	1	1	nt	nt
Cc1c(Cl)cccc1N/C(SCC(=O)N1CCCCCC1)=C(/C#N)c1nc2ccccc2s1	-3	35*	-1	-3	-3	34*
COC(=O)C1=C(C)N(Cc2cccc(C(F)(F)F)c2)C(=NCc2ccc3c(c2)OCO3)NC1c1ccc(F)cc1 (stereo not given)	nt	44*	0	3	-6	30*
CC(CNc1ccccc1O)C(=O)O (stereo not given)	6	34*	23*	4	-1	2
CC(C)Sc1nc(SCC(=O)O)c2c3c(sc2n1)COC(C)(C)C3	4	3	2	3	-9	nt
O=S(=O)(c1ccc(F)cc1)n1c(CN2CCOCC2)nc2ccccc21	nt	-5	1	1	nt	nt
COc1cc(C(=O)OCc2csc(CC(=O)Nc3ccccc3C)n2)ccc1OCC(C)C	-25	43*	2	2	-6	14
O=C(NCc1ccc(C(=O)N2CCCN(Cc3ccccc3)CC2)cc1)c1cccc(Br)c1	nt	2	1	-2	nt	nt
CCSC1=N/C(=C\c2ccc(-c3ccccc3[N+](=O)[O-])o2)C(=O)S1	14	37*	15	11	-3	16
CCOC(=O)Cc1csc(NC(=O)c2sc3nc4ccc(C)cc4cc3c2N)n1	-17	36*	0	4	2	14
COc1ccc(CC(=O)N2CCN(C(=O)Cc3ccc(OC)cc3)CC2)cc1	-3	1	-3	8	0	nt
CC1CCN(c2ccc(C(=O)O)cc2NS(=O)(=O)c2ccccc2)CC1	nt	37*	0	8	nt	39*
CCOc1ccc(N=Nc2ccc(O)c3ncccc23)cc1	36	14	-1	10	-1	nt
CCNC(=S)NNC(=O)c1ccccn1	7	54*	0	-4	8	55*
O=C(COC(=O)c1ccccc1)Nc1ncc([N+](=O)[O-])s1	11	39*	25*	-9	9	41*
CCCCNc1c(-c2cccc(-c3cc(C(C)=O)cs3)c2)nc2cc(C)ccn12	5	42*	2	6	2	46*
O=C(O)c1cc(NN=Nc2cccc(S(=O)(=O)O)c2)cc([N+](=O)[O-])c1	3	39*	2	-10	7	35*
